Published values of several laboratories.
Each line is one published result; the experiments were not run side by side.
Target: Homeodomain-interacting protein kinase 2 (HIPK2, Homo sapiens, UniProt Q9H2X6)

Compound	test	conditions	remaining binding [%]
CN(C)c1ncc(F)c(-c2cnn3ncccc23)n1	binding	1 µM	57
Nc1ncc2c(n1)-c1c([nH]c3ccc(C#CC4CC4)cc13)CCCC2	binding, competition with immobilised ligand	1 µM	97
O=C(O)[C@H]1[C@H](Cn2nnc3ccccc3c2=O)CC[C@@H]1C(=O)c1ccc(OCCC2CCOCC2)cc1	cell-free assay, competition with immobilised ligand	1 µM	100
CN(CCCC(F)(F)F)c1nccc(-c2cnn3ncccc23)n1	binding	1 µM	100
CC1=C(C#N)[C@@H](c2ccc3[nH]nc(C)c3c2)C(C#N)=C(c2ccc(Cl)cc2)N1	cell-free assay, competition with immobilised ligand	1 µM	86.1
O=C(c1ccc(Nc2ncc(Cl)c(-c3cc4ccccc4s3)n2)cc1)N1CCC(N2CCCC2)CC1	binding, competition with immobilised ligand	1 µM	0.2
CN(C)c1nccc(-c2cnn3ncccc23)n1	binding	1 µM	49
O=C(c1ccc(Nc2nccc(-c3cc4ccccc4s3)n2)cc1)N1CCC(N2CCCC2)CC1	binding, competition with immobilised ligand	1 µM	8.8
C[C@@H](c1ccc(-n2cnc3c(N)ncnc32)cc1)N1CCc2nn(C)c(Cc3ccccc3)c2C1=O	binding, competition with immobilised ligand	0.1 µM	80
COc1cc(Nc2nccc(-c3cnn4nc(OC)ccc34)n2)cc(C(F)(F)F)c1	binding, competition with immobilised ligand	1 µM	34
Cn1nc(C(F)(F)F)cc1-c1cnc(N2CCc3cc(S(=O)(=O)Nc4c(F)cc(Cl)cc4F)cc(N4CCCC4=O)c32)nc1	cell-free assay, competition with immobilised ligand	1 µM	74
O=C(NCCCN1CCOCC1)c1ccc(Nc2ncc(Cl)c(-c3ccc(Cl)s3)n2)cc1	binding, competition with immobilised ligand	1 µM	8.9
C[C@H](NC(=O)c1cnc2n1[C@](C)(Cc1ccc(C#N)cc1)C(=O)N2c1cc(Cl)c(F)c(Cl)c1)C(=O)NC1(c2ccccn2)CC1	cell-free assay, competition with immobilised ligand	1 µM	100
COc1cnc(Nc2cccc(S(N)(=O)=O)c2)nc1N1CCN(c2ccccc2)CC1	binding, competition with immobilised ligand	1 µM	100
CC1CCCN1c1nccc(-c2cnn3ncccc23)n1 (stereo not shown)	binding	1 µM	100
NS(=O)(=O)c1cc(NC(=O)C2(c3ccccc3Cl)CC2)ccc1Oc1cccc(Cl)c1	cell-free assay, competition with immobilised ligand	1 µM	88
N[C@H]1CCN(c2nccc(-c3cnn4ncccc34)n2)C1	binding	1 µM	98
O=C(NCC1CCOCC1)c1n[nH]cc1NC(=O)c1c(F)cccc1F	binding, competition with immobilised ligand	1 µM	100
CN(c1nccc(-c2cnn3ncccc23)n1)C1CC1	binding	1 µM	100
C=CC(=O)N1CCC(C(=O)NCC(=O)N2CCN(c3nc(-c4cnc(N)nc4C(F)F)nc(N4CCOCC4)n3)CC2)CC1	binding, competition with immobilised ligand	1 µM	83
C[C@H]1CCN(c2nccc(-c3cnn4ncccc34)n2)C1	binding	1 µM	45
CC(=O)Nc1c(C(C)=O)c(=O)n(C)c2nc(-c3ccc(Cl)cc3Cl)c(-c3ccc(Cl)cc3)cc12	cell-free assay, competition with immobilised ligand	1 µM	100
